Results reported in ChEMBL document CHEMBL3826901, “Design, synthesis, and mode of action studies of a mitomycin tetramer inducing double activations with a single probe” (Bioorg Med Chem, 2016).

Experiments:
Escherichia coli [1] = assay: Induction of interstrand cross-linking in EcoR1-linearized Escherichia coli pBR322 plasmid DNA at 0.10 mM after 2 hrs using 5 equiv of Et3P by ethidium bromide staining based alkaline agarose gel electrophoresis
Method in brief: (§1)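 EcoRI-linearized pBR322 DNA in aqueous Tris-HCl pH 7.4 was N2-deaerated for 15 min. Mitomycin (from 5 mM DMSO stock) and Et3P (5 equiv) were added, then incubated 2 h at room temperature. Purified DNA was run on a denaturing alkaline agarose gel (40 mM NaOH, 1 mM EDTA) with a HindIII-digested λ marker. The gel was neutralized and ethidium bromide-stained, and the cross-linked band quantified.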

[2] = Prodrug activation in Tris HCl methanolic solution at 0.03 mM at pH 7.4 using 5 equiv of Et3P by UV-visible spectrophotometry; settings: buffer, pH 7.4, 30 µM
Method in brief: (§2)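 Mitomycin (from 1.0 mM methanolic stock) was in 0.1 M Tris-HCl methanolic buffer, 'pH' 7.4, at 25 °C. Nucleophile was added from methanolic stock (final 0.06–1.5 mM). UV-vis scans (200–500 nm) ran beyond two half-lives. Pseudo-first-order kobs and t1/2 were derived from 370 nm absorbance. Final 'pH' was within ±0.1 units. Runs were in duplicate and averaged.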

Escherichia coli [3] = assay: Induction of interstrand cross-linking in EcoR1-linearized Escherichia coli pBR322 plasmid DNA at 0.20 mM after 2 hrs using 5 equiv of Et3P by ethidium bromide staining based alkaline agarose gel electrophoresis; method in brief: as §1
[4] = Prodrug activation in Tris HCl methanolic solution at pH 7.4 using 5 equiv of Et3P by UV-visible spectrophotometry; settings: buffer
[5] = Prodrug activation in Tris HCl methanolic solution at 0.015 mM at pH 7.4 using 10 equiv of L-DTT by UV-visible spectrophotometry; settings: buffer, pH 7.4, 15 µM; method in brief: as §2
[6] = Prodrug activation in Tris HCl methanolic solution at 0.015 mM at pH 7.4 using 20 equiv of GSH by UV-visible spectrophotometry; settings: buffer, pH 7.4, 15 µM; method in brief: as §2
[7] = Prodrug activation in Tris HCl methanolic solution at 0.015 mM at pH 7.4 using 20 equiv of L-DTT by UV-visible spectrophotometry; settings: buffer, pH 7.4, 15 µM; method in brief: as §2
[8] = Prodrug activation in Tris HCl methanolic solution at 0.015 mM at pH 7.4 using 5 equiv of Et3P by UV-visible spectrophotometry; settings: buffer, pH 7.4, 15 µM; method in brief: as §2
[9] = Prodrug activation in Tris HCl methanolic solution at 0.015 mM at pH 7.4 using 10 equiv of Et3P by UV-visible spectrophotometry; settings: buffer, pH 7.4, 15 µM; method in brief: as §2
[10] = Prodrug activation in Tris HCl methanolic solution at 0.015 mM at pH 7.4 using 20 equiv of Et3P by UV-visible spectrophotometry; settings: buffer, pH 7.4, 15 µM; method in brief: as §2
[11] = Prodrug activation in Tris HCl methanolic solution at 0.015 mM at pH 7.4 using 50 equiv of Et3P by UV-visible spectrophotometry; settings: buffer, pH 7.4, 15 µM; method in brief: as §2
[12] = Prodrug activation in Tris HCl methanolic solution assessed as half-life at 0.015 mM at pH 7.4 using 10 equiv of L-DTT by UV-visible spectrophotometry; settings: buffer, pH 7.4, 15 µM; method in brief: as §2
[13] = Prodrug activation in Tris HCl methanolic solution assessed as half-life at 0.015 mM at pH 7.4 using 20 equiv of L-DTT by UV-visible spectrophotometry; settings: buffer, pH 7.4, 15 µM; method in brief: as §2
[14] = Prodrug activation in Tris HCl methanolic solution assessed as half-life at 0.015 mM at pH 7.4 using 20 equiv of GSH by UV-visible spectrophotometry; settings: pH 7.4, 15 µM; method in brief: as §2
[15] = Prodrug activation in Tris HCl methanolic solution assessed as half-life at 0.015 mM at pH 7.4 using 5 equiv of Et3P by UV-visible spectrophotometry; settings: buffer, pH 7.4, 15 µM; method in brief: as §2
[16] = Prodrug activation in Tris HCl methanolic solution assessed as half-life at 0.015 mM at pH 7.4 using 10 equiv of Et3P by UV-visible spectrophotometry; settings: buffer, pH 7.4, 15 µM; method in brief: as §2
[17] = Prodrug activation in Tris HCl methanolic solution assessed as half-life at 0.015 mM at pH 7.4 using 20 equiv of Et3P by UV-visible spectrophotometry; settings: buffer, pH 7.4, 15 µM; method in brief: as §2
[18] = Prodrug activation in Tris HCl methanolic solution assessed as half-life at 0.015 mM at pH 7.4 using 50 equiv of Et3P by UV-visible spectrophotometry; settings: buffer, pH 7.4, 15 µM; method in brief: as §2
Escherichia coli [19] = assay: Induction of interstrand cross-linking in EcoR1-linearized Escherichia coli pBR322 plasmid DNA at 0.025 mM after 2 hrs using 5 equiv of Et3P by ethidium bromide staining based alkaline agarose gel electrophoresis; method in brief: as §1
Escherichia coli [20] = assay: Induction of interstrand cross-linking in EcoR1-linearized Escherichia coli pBR322 plasmid DNA at 0.050 mM after 2 hrs using 5 equiv of Et3P by ethidium bromide staining based alkaline agarose gel electrophoresis; method in brief: as §1
[21] = Prodrug activation in Tris HCl methanolic solution at 0.030 mM at pH 7.4 using 10 equiv of Et3P by UV-visible spectrophotometry; settings: buffer, pH 7.4, 30 µM; method in brief: as §2

With CO[C@@]12[C@H](COC(N)=O)C3=C(C(=O)C(C)=C(NCC(O)CNC4=C(C)C(=O)C5=C(C4=O)[C@@H](COC(N)=O)[C@@]4(OC)[C@H]6N[C@H]6CN54)C3=O)N1C[C@@H]1N[C@@H]12 (some centres undefined) the Activity (Escherichia coli [1]) was 5% and the Drug metabolism [2] was “metabolite_notdetected”.
In the case of CO[C@@]12[C@H](COC(N)=O)C3=C(C(=O)C(C)=C(N)C3=O)N1C[C@@H]1N[C@@H]12 [MITOMYCIN], the Activity (Escherichia coli [3]) is reported as 2% and the Drug metabolism [4] is reported as “metabolite_notdetected”.
With CO[C@@]12[C@H](COC(N)=O)C3=C(C(=O)C(C)=C(NCC(CNC4=C(C)C(=O)C5=C(C4=O)[C@@H](COC(N)=O)[C@@]4(OC)[C@H]6N[C@H]6CN54)SSC(CNC4=C(C)C(=O)C5=C(C4=O)[C@@H](COC(N)=O)[C@@]4(OC)[C@H]6N[C@H]6CN54)CNC4=C(C)C(=O)C5=C(C4=O)[C@@H](COC(N)=O)[C@@]4(OC)[C@H]6N[C@H]6CN54)C3=O)N1C[C@@H]1N[C@@H]12 (some centres undefined) the K [5] was 0.69 day⁻¹, the K [6] was 1 day⁻¹ and the K [7] was 1.3 day⁻¹. For the same compound, the K [8] was 0.72 day⁻¹, the K [9] was 1.3 day⁻¹ and the K [10] was 2.9 day⁻¹. It also gave a K [11] of 6.9 day⁻¹, a t1/2 [12] of 1 days and a t1/2 [13] of 0.53 days. It also gave a t1/2 [14] of 0.69 days, a t1/2 [15] of 0.96 days and a t1/2 [16] of 0.53 days. The t1/2 [17] was 0.24 days, the t1/2 [18] was 0.1 days and the Activity (Escherichia coli [19]) was 17%. The Activity (Escherichia coli [20]) was 41%, the Activity (Escherichia coli [1]) was 51% and the Activity (Escherichia coli [3]) was 68%.
Compound CO[C@@]12[C@H](COC(N)=O)C3=C(C(=O)C(C)=C(NCC4CCC(CNC5=C(C)C(=O)C6=C(C5=O)[C@@H](COC(N)=O)[C@@]5(OC)[C@H]7N[C@H]7CN65)SS4)C3=O)N1C[C@@H]1N[C@@H]12 (some centres undefined) has an Activity (Escherichia coli [1]) of 40.5% and a K [21] of 1.35 day⁻¹.
